Assay results from different studies.
Lines come from different studies, so protocols differ.
OfChi-h: Chitinase (OfChi-h, Ostrinia furnacalis, UniProt Q4AE59)
HDAC7: Histone deacetylase 7 (HDAC7, Homo sapiens, UniProt Q8WUI4)
WDR5: WD repeat-containing protein 5 (WDR5, Homo sapiens, UniProt P61964)
PRKCE: Protein kinase C epsilon type (PRKCE, Homo sapiens, UniProt Q02156)

| Compound | target | test | conditions | measurement | result |
| --- | --- | --- | --- | --- | --- |
| CC(C)Oc1ccc(S(=O)(=O)c2ccc(Oc3cc(OCC(N)=O)c(C(=O)C(Cl)Cl)cc3[N+](=O)[O-])cc2)cc1 | [Pyruvate dehydrogenase (acetyl-transferring)] kinase isozyme 3, mitochondrial (PDK3, Homo sapiens, UniProt Q15120) | enzyme activity, inhibitor, ATP luminescence | 10 µM | inhibition | 27.9% |
| CN(C)c1nc(NCc2cccc(C(F)(F)F)c2)c(/N=N/c2ccc(Cl)cc2)c(N(C)C)n1 | OfChi-h | enzyme activity, inhibitor, fluorescence | 1 µM | inhibition | 91.9% |
| O=C(/C=C/c1cccc(OS(=O)(=O)Oc2ccc(C(F)(F)F)cc2)c1)NO | HDAC7 | enzyme activity, inhibitor, fluorescence | 10 µM | inhibition | 30% |
| CCCCc1ccc(CNc2nc(N(C)C)nc(N(C)C)c2/N=N/c2ccc(Cl)cc2)cc1 | OfChi-h | enzyme activity, inhibitor, fluorescence | 1 µM | inhibition | 91.9% |
| O=C(NO)c1cncc(OS(=O)(=O)Oc2ccc3ccccc3c2)c1 | HDAC7 | enzyme activity, inhibitor, fluorescence | 10 µM | inhibition | 46% |
| C[C@@H]1CN(c2ccc(-c3cc(C(=O)NCCOCCOCCOCCOCCOCCOCCOCCOCCOCCNC(=O)/C=C/c4[nH]cc(C(=O)N[C@@H](CC(N)=O)c5ccc(F)c(Cl)c5)c4-c4ccc(Cl)cc4F)ccc3F)cc2NC(=O)c2c[nH]c(=O)cc2C(F)(F)F)C[C@H](C)N1C | WDR5 | thermal stability, DSF | 5.5 µM | ΔTm | 8.9 °C |
| CNc1ncc2c(/C=C/C(=O)N3CCC(OC)CC3)nn(Cc3cccc(C(F)(F)F)c3)c2n1 | PRKCE | enzyme activity, inhibitor, radiometric | 1 µM | remaining activity | 99% |
| Cc1cc([C@@H](C)Nc2ccccc2C(=O)O)c2nc(N3CCC(F)(F)CC3)c(C#N)c(=O)n2c1 | PRKCE | binding, competition with immobilised ligand | 10 µM | remaining binding | 100% |
| COc1cc(-c2cncc3c2CN(C)Cc2cc(N4CCNCC4)ccc2-3)cc(OC)c1OC | Serine/threonine-protein kinase 35 (STK35, Homo sapiens, UniProt Q8TDR2) | enzyme activity, inhibitor | 1 µM | remaining activity | 111% |
| O=C(O)CNc1cccc(CN(Cc2ccc(-n3cccn3)cc2)S(=O)(=O)c2cccnc2)n1 | Beta-2 adrenergic receptor (ADRB2, Homo sapiens, UniProt P07550) | ligand displacement, radioligand | 10 µM | inhibition | 12% |
| C=CC(=O)N1CCC(COCC(=O)N2CCN(c3nc(-c4cnc(N)nc4C(F)F)nc(N4CCOC[C@@H]4C)n3)CC2)CC1 | Epithelial discoidin domain-containing receptor 1 (DDR1, Homo sapiens, UniProt Q08345) | binding, competition with immobilised ligand | 1 µM | remaining binding | 99% |
| COc1ccc(S(=O)(=O)N(CC(=O)NO)CC(C)C)cc1 | 72 kDa type IV collagenase (MMP2, Homo sapiens, UniProt P08253) | enzyme activity, inhibitor | 0.5 µM | inhibition | 60.9% |
| C[C@@H]1CN(c2ccc(-c3cc(C(=O)NCCOCCOCCOCCOCCNC(=O)/C=C/c4[nH]cc(C(=O)N[C@@H](CC(N)=O)c5ccc(F)c(Cl)c5)c4-c4ccc(Cl)cc4F)ccc3F)cc2NC(=O)c2c[nH]c(=O)cc2C(F)(F)F)C[C@H](C)N1C | WDR5 | thermal stability, DSF | 5.5 µM | ΔTm | 10.6 °C |
| C=CS(=O)(=O)c1ccc(Nc2nc(OCC3CCCCC3)c3nc[nH]c3n2)cc1 | Gasdermin-D (GSDMD, Homo sapiens, UniProt P57764) | binding, BLI |  | koff | 0.0439 s⁻¹ |
